# Assay results from ChEMBL document CHEMBL4028810, “Synthesis and biological evaluation of novel chalcone derivatives as a new class of microtubule destabilizing agents” (Eur J Med Chem, 2017).
# The source made the active and inactive calls. The rule behind the calls is not given here.
# How the values were obtained:
# HeLa [1] = assay: Resistant factor, ratio of IC50 for human HeLa/TR cells to IC50 for human HeLa cells; assay type: functional
# In short: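 The resistance index is IC50 on the paclitaxel-resistant line divided by IC50 on the parental sensitive line (A549 or HeLa). Both IC50 values come from the 48 h, five-concentration growth assay with 570/630 nm absorbance read-out and Bliss-method calculation.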
# NCI-H460 [2] = assay: Induction of apoptosis in human NCI-H460 cells assessed as increase in cleaved caspase-9 expression at 5 to 10 uM after 48 hrs by Western blot method; assay type: functional, cell-based
# In short: (§1)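 NCI-H460 cells were treated 48 h at various concentrations. Cells were washed in ice-cold PBS and lysed on ice for 20 min, and lysates were spun at 20000 g and 4 °C for 5 min. Protein was quantified by BCA, and equal amounts were run on 12% SDS-PAGE and transferred to PVDF. Membranes were blocked in 5% milk/TBST, probed overnight at 4 °C with primary antibodies (β-actin as reference), then with peroxidase secondary for 2 h. Bands were detected by chemiluminescence.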
# NCI-H460 [3] = assay: Disruption of mitochondrial membrane potential in human NCI-H460 cells assessed as intact mitochondrial membrane potential at 10 uM after 24 hrs by JC-1 staining based flow cytometric method (reference value: 11.9%); assay type: functional
# In short: (§2)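 NCI-H460 cells were treated 24 h at 5 or 10 µM, with untreated cells as control. The medium was replaced, and the JC-1 probe was added 20 min later. Cells were then pelleted at 2000 rpm, washed twice in ice-cold PBS and analysed by flow cytometry with excitation at 488 nm and emission at 530 and 590 nm.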
# NCI-H460 [4] = assay: Cell cycle arrest in human NCI-H460 cells assessed as accumulation at S-phase at 5 uM after 48 hrs by propidium iodide staining based flow cytometric method (reference value: 21.79%); assay type: functional
# NCI-H460 [5] = assay: Induction of apoptosis in human NCI-H460 cells assessed as live cells at 5 uM after 24 hrs by Annexin V-FITC/propidium iodide staining based flow cytometric method (reference value: 95.8%); assay type: functional
# NCI-H460 [6] = assay: Induction of apoptosis in human NCI-H460 cells after 24 hrs by Annexin V-FITC/propidium iodide staining based flow cytometric method; assay type: functional, cell-based
# HeLa [7] = assay: Cytotoxicity against human HeLa cells after 48 hrs by MTT assay; assay type: functional, cell-based
# In short: (§3)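 Log-phase cells were seeded at about 1 × 10⁵ cells/mL in 96-well plates and allowed to settle 12 h at 37 °C in 5% CO₂. Compounds were added at five concentrations for 48 h. Absorbance was read at dual wavelength 570/630 nm. Survival was expressed as a percentage of control, and IC50 was calculated by the Bliss method (n = 5). Each test was run in triplicate.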
# Sus scrofa = species on record: Sus scrofa; assay: Inhibition of porcine brain tubulin polymerization at 15 uM measured at 1 min interval for 40 mins by spectrophotometric method
# In short: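 Purified brain tubulin, final 3.0 mg/mL, was added to start the reaction in 80 mM PIPES pH 6.9, 2.0 mM MgCl₂, 0.5 mM EGTA, 1 mM GTP and 10.2% glycerol, with the other components prewarmed to 37 °C. Compounds were tested at 10 or 15 µM. Polymerization at 37 °C was followed as absorbance at 340 nm over 40 min.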
# NCI-H460 [8] = assay: Induction of apoptosis in human NCI-H460 cells assessed as upregulation of Bax expression after 48 hrs by Western blot method; assay type: functional, cell-based; in short: as §1
# NCI-H460 [9] = assay: Cell cycle arrest in human NCI-H460 cells assessed as accumulation at S-phase at 10 uM after 48 hrs by propidium iodide staining based flow cytometric method (reference value: 21.79%); assay type: functional
# NCI-H460 [10] = assay: Induction of apoptosis in human NCI-H460 cells assessed as increase in cytochrome c release from mitochondria to cytosol after 48 hrs by Western blot method; assay type: functional, cell-based; in short: as §1
# A549/TR = assay: Cytotoxicity against human A549/TR cells after 48 hrs by MTT assay; assay type: functional, cell-based; in short: as §3
# NCI-H460 [11] = assay: Cell cycle arrest in human NCI-H460 cells assessed as accumulation at G1-phase at 10 uM after 48 hrs by propidium iodide staining based flow cytometric method (reference value: 75.84%); assay type: functional
# NCI-H460 [12] = assay: Induction of apoptosis in human NCI-H460 cells assessed as necrotic cells at 10 uM after 24 hrs by Annexin V-FITC/propidium iodide staining based flow cytometric method (reference value: 1.84%); assay type: functional
# HepG2 = assay: Cytotoxicity against human HepG2 cells after 48 hrs by MTT assay; assay type: functional, cell-based; settings: HepG2, 48 h; in short: as §3
# NCI-H460 [13] = assay: Induction of apoptosis in human NCI-H460 cells assessed as late apoptotic cells at 10 uM after 24 hrs by Annexin V-FITC/propidium iodide staining based flow cytometric method (reference value: 0.839%); assay type: functional
# NCI-H460 [14] = assay: Cell cycle arrest in human NCI-H460 cells assessed as accumulation at G2-phase at 10 uM after 48 hrs by propidium iodide staining based flow cytometric method (reference value: 2.37%); assay type: functional
# NCI-H460 [15] = assay: Induction of apoptosis in human NCI-H460 cells assessed as increase in cleaved caspase-3 expression at 5 to 10 uM after 48 hrs by Western blot method; assay type: functional, cell-based; in short: as §1
# NCI-H460 [16] = assay: Disruption of mitochondrial membrane potential in human NCI-H460 cells assessed as intact mitochondrial membrane potential at 5 uM after 24 hrs by JC-1 staining based flow cytometric method (reference value: 11.9%); assay type: functional; in short: as §2
# NCI-H460 [17] = assay: Cell cycle arrest in human NCI-H460 cells assessed as increase in accumulation at G2-phase after 48 hrs by propidium iodide staining based flow cytometric method; assay type: functional
# NCI-H460 [18] = assay: Induction of apoptosis in human NCI-H460 cells assessed as live cells at 10 uM after 24 hrs by Annexin V-FITC/propidium iodide staining based flow cytometric method (reference value: 95.8%); assay type: functional
# NCI-H460 [19] = assay: Induction of apoptosis in human NCI-H460 cells assessed as appearance of hyper-condensed nuclei after 24 hrs by Hoechst 33258 staining based fluorescence assay; assay type: functional, cell-based
# In short: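 NCI-H460 cells were treated 24 h at 5 or 10 µM, with untreated cells as control. Nuclei were stained with Hoechst 33258 and inspected by fluorescence for chromatin condensation.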
# NCI-H460 [20] = assay: Disruption of mitochondrial membrane potential in human NCI-H460 cells assessed as collapse of mitochondrial membrane potential at 10 uM after 24 hrs by JC-1 staining based flow cytometric method (reference value: 1.98%); assay type: functional; in short: as §2
# NCI-H460 [21] = assay: Induction of apoptosis in human NCI-H460 cells assessed as early apoptotic cells at 10 uM after 24 hrs by Annexin V-FITC/propidium iodide staining based flow cytometric method (reference value: 1.55%); assay type: functional
# NCI-H460 [22] = assay: Cytotoxicity against human NCI-H460 cells after 48 hrs by MTT assay; assay type: functional, cell-based; settings: NCI-H460, 48 h; in short: as §3
# MGC-803 = assay: Cytotoxicity against human MGC803 cells after 48 hrs by MTT assay; assay type: functional, cell-based; settings: MGC-803, 48 h; in short: as §3
# NCI-H460 [23] = assay: Induction of apoptosis in human NCI-H460 cells assessed as early apoptotic cells at 5 uM after 24 hrs by Annexin V-FITC/propidium iodide staining based flow cytometric method (reference value: 1.55%); assay type: functional
# NCI-H460 [24] = assay: Cell cycle arrest in human NCI-H460 cells assessed as accumulation at G2-phase at 5 uM after 48 hrs by propidium iodide staining based flow cytometric method (reference value: 2.37%); assay type: functional
smiles,measurement,setting,value
COc1ccc(/C=C/C(=O)c2cc(OC)c(OC)c(OC)c2)cc1OCC(=O)Nc1ccccc1Cl,Ratio IC50,HeLa [1],1.31
same,Activity,NCI-H460 [2],Active
same,Activity,NCI-H460 [3],26.2%
same,Activity,NCI-H460 [4],29%
same,Activity,NCI-H460 [5],83.6%
same,Activity,NCI-H460 [6],Dose-dependent effect
same,IC50,HeLa [7],4.53 µM
same,inhibition,Sus scrofa,Active
same,Activity,NCI-H460 [8],Dose-dependent effect
same,Activity,NCI-H460 [9],20.81%
same,Activity,NCI-H460 [10],Dose-dependent effect
same,IC50,A549/TR,6.25 µM
same,Activity,NCI-H460 [11],1.95%
same,Activity,NCI-H460 [12],10.9%
same,IC50,HepG2,4.06 µM
same,Activity,NCI-H460 [13],42.7%
same,Activity,NCI-H460 [14],72.4%
same,Activity,NCI-H460 [15],Active
same,Activity,NCI-H460 [16],16.9%
same,Activity,NCI-H460 [17],Dose-dependent effect
same,Activity,NCI-H460 [18],22.7%
same,Activity,NCI-H460 [19],Dose-dependent effect
same,Activity,NCI-H460 [20],4.86%
same,Activity,NCI-H460 [21],23.7%
same,IC50,NCI-H460 [22],3.75 µM
same,IC50,MGC-803,8.42 µM
same,Activity,NCI-H460 [23],11.9%
same,Activity,NCI-H460 [24],11.88%
